Laboratory results taken from ChEMBL document CHEMBL1128731, “Furanfurin and thiophenfurin: two novel tiazofurin analogues. Synthesis, structure, antitumor activity, and interactions with inosine monophosphate dehydrogenase” (J Med Chem, 1995).

Key:
[1] = Ratio of IC50 against HL-60; type: functional
Method in brief: (§1)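 Antiproliferative assay scoring [125I]-5-iodo-2'-deoxyuridine incorporation into DNA after 72 h drug–cell contact. Run on normal human bone marrow from five donors and in three assays on HL-60. Ratio is antilog(mean log IC50 or IC90) on bone marrow over the same on HL-60. Range limits are antilog(mean log IC50 ± 2SD).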

[2] = test system: L1210; test: Inhibitory concentration against L1210 murine lymphocytic leukemia; type: functional, cell-based; conditions: Mus musculus
Method in brief: (§2)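 Cells in log phase plated with a range of drug concentrations (B16 5×10^3 cells/well; P388, L1210, LLC 10^4 cells/well; HL-60, K562, LoVo 2.5×10^5 cells/well). Growth read by modified MTT after 72 h drug contact at 37 °C. IC50 taken as the concentration reducing optical absorption by 50%, from Chou regression analysis. Maximum concentration tested 200 μM.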

[3] = test system: K562; test: Compound was tested for its effect on GTP ribonucleotide levels of K562 cell at 50 uM concentration; type: functional, Homo sapiens
Method in brief: (§3)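 K562 cells (1×10^7) were treated with saline or agent for 2 h at 37 °C, harvested by centrifugation and washed with cold saline. They were extracted with cold 10% trichloroacetic acid, neutralized with 0.5 M tri-n-octylamine in freon, and analyzed by HPLC. Levels are in nmol/g and expressed as % of saline control. Significance was set at p < 0.05.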

[4] = test system: K562; test: Compound was tested for its effect on IMP ribonucleotide levels of K562 cell at 50 uM concentration; type: functional, Homo sapiens; method in brief: as §3
[5] = test system: K562; test: Compound was tested for its effect on ATP ribonucleotide levels of K562 cell at 10 uM concentration; type: functional, Homo sapiens; method in brief: as §3
[6] = test system: K562; test: Compound was tested for its effect on CTP ribonucleotide levels of K562 cell at 10 uM concentration; type: functional, Homo sapiens; method in brief: as §3
[7] = test system: K562; test: Compound was tested for its effect on UMP ribonucleotide levels of K562 cell at 100 uM concentration; type: functional, Homo sapiens; method in brief: as §3
[8] = test system: K562; test: Compound was tested for its effect on NAD ribonucleotide levels of K562 cell at 10 uM concentration; type: functional, Homo sapiens; method in brief: as §3
[9] = test system: K562; test: Compound was tested for its effect on ATP ribonucleotide levels of K562 cell at 50 uM concentration; type: functional, Homo sapiens; method in brief: as §3
[10] = test system: K562; test: Compound was tested for its effect on UMP ribonucleotide levels of K562 cell at 50 uM concentration; type: functional, Homo sapiens; method in brief: as §3
[11] = test system: Mus musculus; test: Average weight change of mice from onset to termination of drug treatment at 400 mg/kg dose; early death due to toxicity; type: functional, organism-based; parameters: dose 400 mg/kg
Method in brief: (§4)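 Female BD2F1 mice (8 weeks, 20–22 g), eight per group, injected ip with 10^5 L1210 cells on day 0. From 24 h later, drug in 0.9% NaCl was given ip once daily for 9 days. Body weight change was averaged from onset to termination of treatment. Early deaths from toxicity were recorded.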

[12] = test system: Mus musculus; test: Compound was tested for ratio of survival time of treated to control mice x100 at 25 mg/kg dose; type: functional
Method in brief: (§5)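 Female BD2F1 mice (8 weeks old, 20–22 g), eight per group, injected ip with 10^5 L1210 leukemia cells on day 0. Starting 24 h later, drug dissolved in 0.9% NaCl given ip once daily for 9 consecutive days. % T/C = survival time of treated/control mice × 100. Body weight change tracked from start to end of treatment.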

[13] = organism: Homo sapiens; test: Inhibitory concentration range against human bone marrow; type: functional; method in brief: as §1
[14] = test system: HL-60; test: Inhibitory concentration against HL-60 human promyelocytic leukemia; type: functional, cell-based; method in brief: as §2
[15] = test system: K562; test: Compound was tested for its effect on AMP ribonucleotide levels of K562 cell at 50 uM concentration; type: functional, Homo sapiens; method in brief: as §3
[16] = test system: K562; test: Compound was tested for its effect on CDP ribonucleotide levels of K562 cell at 100 uM concentration; type: functional, Homo sapiens; method in brief: as §3
[17] = test system: Mus musculus; test: Compound was tested for ratio of survival time of treated to control mice x100 at 6.2 mg/kg dose; type: functional; method in brief: as §5
[18] = test system: HL-60; test: Inhibitory concentration against human HL-60 cell line(activity expressed as range); type: functional; method in brief: as §1
[19] = IC90 ratio against bone marrow samples to HL-60; type: functional; method in brief: as §1
[20] = test system: K562; test: Compound was tested for its effect on AMP ribonucleotide levels of K562 cell at 10 uM concentration; type: functional, Homo sapiens; method in brief: as §3
[21] = test system: K562; test: Compound was tested for its effect on GMP ribonucleotide levels of K562 cell at 100 uM concentration; type: functional, Homo sapiens; method in brief: as §3
[22] = test system: K562; test: Compound was tested for its effect on GTP ribonucleotide levels of K562 cell at 10 uM concentration; type: functional, Homo sapiens; method in brief: as §3
[23] = test system: B16; test: Inhibitory concentration against B16 melanoma cell lines; type: functional, cell-based; conditions: Mus musculus; method in brief: as §2
[24] = test system: K562; test: Compound was tested for its effect on AMP ribonucleotide levels of K562 cell at 100 uM concentration; type: functional, Homo sapiens; method in brief: as §3
[25] = test system: Mus musculus; test: Average weight change of mice from onset to termination of drug treatment at 100 mg/kg dose; early death due to toxicity; type: functional, organism-based; parameters: dose 100 mg/kg; method in brief: as §4
[26] = test system: K562; test: Inhibitory concentration against K562 human myelogenous leukemia cell line; type: functional, cell-based; method in brief: as §2
[27] = test system: Mus musculus; test: Average weight change of mice from onset to termination of drug treatment at 25 mg/kg dose; type: functional; method in brief: as §4
[28] = test system: K562; test: Compound was tested for its effect on UTP ribonucleotide levels of K562 cell at 100 uM concentration; type: functional, Homo sapiens; method in brief: as §3
[29] = test system: P388; test: Inhibitory concentration against P388 murine lymphocytic leukemia cell lines; type: functional, cell-based; conditions: Mus musculus; method in brief: as §2
[30] = test system: K562; test: Compound was tested for its effect on IMP ribonucleotide levels of K562 cell at 100 uM concentration; type: functional, Homo sapiens; method in brief: as §3
[31] = test system: K562; test: Formation of NAD analogue by compound at 100 uM concentration against human myelogenous leukemia K562; type: functional
Method in brief: (§6)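 K562 cells (1×10^7/10 mL) were labeled with 185 nM [2,8-3H]adenosine for 1 h at 37 °C, then given saline or analogue for 2 h. Cells were pelleted, washed with PBS and extracted in cold 10% trichloroacetic acid. Extracts were neutralized with 0.5 M tri-n-octylamine in freon and run on SAX HPLC with ammonium phosphate buffer. Results are pmol NAD analogue per 10^9 cells.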

[32] = test system: K562; test: Compound was tested for its effect on NAD ribonucleotide levels of K562 cell at 100 uM concentration; type: functional, Homo sapiens; method in brief: as §3
[33] = test system: K562; test: Formation of NAD analogue by compound at 50 uM concentration against human myelogenous leukemia K562; type: functional; method in brief: as §6
[34] = test system: K562; test: Compound was tested for its effect on GDP ribonucleotide levels of K562 cell at 50 uM concentration; type: functional, Homo sapiens; method in brief: as §3
[35] = test system: K562; test: Compound was tested for its effect on GDP ribonucleotide levels of K562 cell at 100 uM concentration; type: functional, Homo sapiens; method in brief: as §3
[36] = test system: Lewis lung carcinoma cell line; test: Inhibitory concentration against LLC Lewis lung carcinoma; type: functional, cell-based; conditions: Mus musculus; method in brief: as §2
[37] = test system: K562; test: Compound was tested for its effect on ADP ribonucleotide levels of K562 cell at 50 uM concentration; type: functional, Homo sapiens; method in brief: as §3
[38] = test system: K562; test: Compound was tested for its effect on IMPDH activity against K562 cells at 100 uM concentration; type: functional, Homo sapiens
Method in brief: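 Log-phase K562 cells (1×10^6/mL) were exposed to saline or agent for 2 h at 37 °C, washed and lysed (Tris-HCl pH 7.4, NaCl, MgCl2, 0.5% NP-40, aprotinin). The cleared supernatant was incubated 30 min at 37 °C with 286 μM [2,8-3H]IMP and 1 mM NAD. Tritium release was counted by scintillation. Activity is nmol XMP/h/mg protein, also given as % of control.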

**Q.** With `NC(=O)c1csc([C@@H]2O[C@H](CO)[C@@H](O)[C@H]2O)c1` as the molecule, how does the Ratio [1] read?
**A.** The Ratio was 5.9.

**Q.** What about the IC50 [2] of the same molecule?
**A.** Its IC50 is 7.6 µM.

**Q.** And the Control [3]?
**A.** The Control was 58%.

**Q.** And the Control [4]?
**A.** The Control was 594%.

**Q.** And the Control [5]?
**A.** The Control was 92%.

**Q.** And the Control [6]?
**A.** The Control was 32%.

**Q.** And the Control [7]?
**A.** The Control was 107%.

**Q.** And the Control [8]?
**A.** The Control was 81%.

**Q.** And the Control [9]?
**A.** Its Control is 88%.

**Q.** And the Control [10]?
**A.** The Control was 115%.

**Q.** What about the Change [11] of the same molecule?
**A.** The Change was “Toxic”.

**Q.** What about the T/C [12] of the same molecule?
**A.** Its T/C is 168%.

**Q.** What about the IC90 [13] of the same molecule?
**A.** The IC90 was over 128 µM.

**Q.** And the IC50 [14]?
**A.** The IC50 was 13.9 µM.

**Q.** What about the Control [15] of the same molecule?
**A.** The Control was 140%.

**Q.** And the Control [16]?
**A.** The Control was 99%.

**Q.** And the T/C [17]?
**A.** Its T/C is 155%.

**Q.** What about the IC90 [18] of the same molecule?
**A.** Its IC90 is 8.3 µM.

**Q.** And the Ratio [19]?
**A.** Its Ratio is over 10.

**Q.** What about the Control [20] of the same molecule?
**A.** Its Control is 156%.

**Q.** What about the Control [21] of the same molecule?
**A.** Its Control is 80%.

**Q.** And the Control [22]?
**A.** Its Control is 71%.

**Q.** What about the IC50 [23] of the same molecule?
**A.** The IC50 was 25.8 µM.

**Q.** And the Control [24]?
**A.** Its Control is 131%.

**Q.** What about the Change [25] of the same molecule?
**A.** The Change was “Toxic”.

**Q.** What about the IC50 [26] of the same molecule?
**A.** The IC50 was 8.8 µM.

**Q.** And the Change [27]?
**A.** The Change was -9.8%.

**Q.** What about the Control [28] of the same molecule?
**A.** Its Control is 87%.

**Q.** And the IC50 [29]?
**A.** Its IC50 is 3.2 µM.

**Q.** What about the Control [30] of the same molecule?
**A.** Its Control is 689%.

**Q.** What about the Formation [31] of the same molecule?
**A.** The Formation was 886 pmol/10^9 cells.

**Q.** And the Control [32]?
**A.** The Control was 63%.

**Q.** And the Formation [33]?
**A.** Its Formation is 505 pmol/10^9 cells.

**Q.** And the Control [34]?
**A.** The Control was 79%.

**Q.** And the Control [35]?
**A.** The Control was 77%.

**Q.** And the IC50 [36]?
**A.** The IC50 was 11.2 µM.

**Q.** What about the Control [37] of the same molecule?
**A.** Its Control is 114%.

**Q.** And the Activity [38]?
**A.** The Activity was 1.07.
